Screening results (PubChem BioAssay)
Wee1 stabilizer: human Wee1 degradation inhibition, primary screen; P30291; HeLa Luc-Wee1K328M stability, luciferase luminescence; 100% = proteasome inhibitor MG132 effect; reporter increase, % at 5 µM; hit rate 1.2% among 220,000;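 active = activation above the mean of all tested compounds plus 3 SD, set per screening run, cut at about 8.8% in these data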;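 also: cells exposed to compound for 20 h before luminescence read; 0% = DMSO alone and 100% = MG132 at 30 µM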
Target sequence (P30291 whole entry K328M): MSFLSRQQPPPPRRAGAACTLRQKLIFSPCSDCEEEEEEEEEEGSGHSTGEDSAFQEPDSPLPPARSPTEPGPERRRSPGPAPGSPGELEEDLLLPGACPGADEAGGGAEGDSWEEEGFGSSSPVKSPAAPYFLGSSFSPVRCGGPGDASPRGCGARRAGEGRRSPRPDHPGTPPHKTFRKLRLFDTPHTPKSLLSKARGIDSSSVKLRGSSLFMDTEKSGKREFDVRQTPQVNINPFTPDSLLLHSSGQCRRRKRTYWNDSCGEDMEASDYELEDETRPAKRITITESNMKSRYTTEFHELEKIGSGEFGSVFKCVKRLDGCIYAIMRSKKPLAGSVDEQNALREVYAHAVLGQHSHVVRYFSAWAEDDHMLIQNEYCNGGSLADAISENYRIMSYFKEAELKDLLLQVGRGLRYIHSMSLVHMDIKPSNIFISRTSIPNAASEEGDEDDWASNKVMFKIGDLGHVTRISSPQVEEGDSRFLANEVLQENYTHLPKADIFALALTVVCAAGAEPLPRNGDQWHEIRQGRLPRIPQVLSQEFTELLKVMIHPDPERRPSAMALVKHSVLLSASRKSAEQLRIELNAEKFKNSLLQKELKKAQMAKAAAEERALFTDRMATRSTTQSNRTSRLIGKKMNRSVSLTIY
Calpain2 inh: blocks pig calpain II enzyme activity; purified calpain II, fluorogenic peptide substrate, 30 min; inhibition, % at 16 µM; hit rate 0.37% among 220,000; AID 1236;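 active = inhibition above about 50%, limit read from the data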
Pf gametocyte: kills late stage P. falciparum gametocytes; P. falciparum stage V gametocytes, ATP luminescence, 24 h; inhibition, % at 10.9 µM; hit rate 0.065% among 150,000; AID 743093;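 active = inhibition above the mean plus 3 SD of compounds within the control limits, set per campaign, cut at about 38% in these data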;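 also: 0% = DMSO wells and 100% = medium only without gametocytes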
Hsp70 activator: transcriptional activators of Hsp70. HeLa Hsp70 promoter luciferase reporter, luminescence; scaled: vehicle 0, proteasome-inhibitor control 100%. activation, % at 10 µM. hit rate 0.04% among 200,000. AID 1203;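 active = activation above the mean across all tested compounds plus 3 SD, cutoff set per campaign, cut at about 5.5% in these data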;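 also: 100% = MG132 at 30 µM as the positive control and 0% = DMSO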
MDM2 E3 inh: blocks human Mdm2 ubiquitin ligase activity | signal enhancement, % at 5 µM | cell-based MDM2 ubiquitination luciferase reporter, 2 h; 0 = plate control, 100 = twice control, blank-subtracted | hit rate 0.11% among 210,000 | Q00987;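 active = signal enhancement of 30% or more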;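 also: luminescence tracks abundance of the self-degrading MDM2-luciferase fusion protein; higher signal means inhibition of MDM2 E3 ligase activity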
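Timing – 2 h compound exposure at 37 °C · Assay system – mammalian cells stably expressing self-ubiquitinating, self-degrading MDM2 E3–luciferase fusion · Amount – 2000 cells seeded into each well · Measure – % luminescence enhancement versus blank-corrected plate control mean · Measured by – SteadyLite luminescence, 15 min reagent step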
Hsp70 act DR: dose response of Hsp70 transcriptional activators; shares compounds with Hsp70 activator; HeLa hsp70.1pr-luc reporter, luciferase luminescence; calls only at 99 µM; hit rate 10% among 70; AID 1252;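 active = over 50% activation at some tested dose; inactive = under 50% activation at every tested dose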
* marks the source's active call; other numbers are inactive results; i = inactive; . = no result given; + = active, no number; ! = repeats disagree. This is a sample that favours compounds with a hit; in the whole collection about 1.5% have one here.

SMILES	Wee1 stabilizer	Calpain2 inh	Pf gametocyte	Hsp70 activator	MDM2 E3 inh	others
Cc1ccsc1C(=O)C1CCCN(Cc2cnc(N)nc2)C1 (stereo not given)	9.6*	1.1	-2.1	.	-23.6
O=c1c2ccccc2[nH]c(=S)n1-c1cccnc1	9.7*	-3.2	-13.0	.	-7.2
C=CCn1c(O)c(C=NCCCn2ccnc2)c(=O)[nH]c1=O	-0.6	12.5	-11.5	.	-1.1
Cc1ccc(/C=C2/C(=O)NC(=O)N(C)C2=O)cc1	8.9*	-1.7	-57.9	0.1	-1.5
CC(C)Oc1cc(-n2c(=S)[nH]c3ccccc3c2=O)c(Cl)cc1Cl	2.5	62.8*	-5.5	0.7	-17.3
CC(C)(C)n1cc(C(=O)c2ccccc2)cc1-c1ccccc1	0.5	11.0	.	.	-14.7
O=C(CNC1CCCCC1)N1CCC2(CC1)OCCO2	-1.1	-8.7	8.0	-0.2	-4.1
Cn1cnc([N+](=O)[O-])c1Sc1ccc([N+](=O)[O-])cc1	0.5	6.2	.	-0.1	-36.1
CSc1ncc(/C=C2/C(=O)NC(=O)N(c3ccc(C)cc3)C2=O)cn1	-0.7	44.5	-9.6	-0.3	-5.5
CC(NCc1ccc(Cl)cc1)C(O)c1ccccc1 (stereo not given)	8.9*	-3.6	16.5	0.8	1.6
O=C(c1cc(F)ccc1F)C1CCCN(Cc2ccc3nonc3c2)C1 (stereo not given)	1.7	19.6	16.9	-0.2	-2.1
CN1C(=O)NC(=O)/C(=C/c2ccc(C(=O)O)cc2)C1=O	-1.4	11.3	1.6	.	-15.1
Cc1nn(C2CCOC(C)(C)C2)c2c1C(c1ccc3c(c1)OCO3)SCC(=O)N2 (stereo not given)	11.2*	12.9	.	0.0	-12.0
COC(=O)C1=C(c2ccc(OC(F)(F)F)cc2)C[C@@H]2CC[C@H]1N2C(=O)NC1CC1	.	.	0.4	.	.
O=C(C1CCC(=O)N1C1CCCCC1)N1CCC2(CC1)OCCO2 (stereo not given)	-0.9	59.4*	.	-0.1	-16.4
COc1ccc2[nH]c(C)c(CCNCc3cc(OC)c(OC)c(OC)c3)c2c1	1.4	-31.5	-1.3	-0.1	9.8
Cc1cc(C(=O)CS(=O)(=O)c2ccccc2)cc(C)c1OC(=O)N(C)C	10.0*	-2.0	10.3	-0.2	-56.9
CC(C)(C)C(=O)c1cn(Cc2ccccc2)c2ccccc12	-2.5	10.1	.	-0.3	-4.4
CN1C2CCC1/C(=C/c1ccccn1)C(=O)/C2=C\c1ccccn1	21.4*	-7.9	-7.1	18.3*	-5.0	Hsp70 act DR=+
COc1ccc2[nH]c(C)c(CCN3CCC(=O)C(C)C3C)c2c1 (stereo not given)	-1.1	60.1*	.	-0.2	-4.5
Cc1ccc(-c2nn(Cc3ccccc3)cc2C=O)cc1C	2.6	11.3	-15.8	-0.2	-1.1
COC(=O)C1=C(c2ccc(S(C)(=O)=O)cc2)C[C@@H]2CC[C@H]1N2C(=O)NCc1cccc2ccccc12	.	.	-15.3	.	.
CC/C(=N\NC(=O)c1ccccc1)c1c(O)n(Cc2ccccc2)c(=O)[nH]c1=O	10.2*	32.7	13.3	.	-7.4
CNC(=O)O/N=C(\C)Cc1nnn(-c2cc(C)on2)n1	2.0	-16.5	16.4	.	-15.5
Cn1c(O)c(C(=Nc2ccccc2)SCc2ccc(Cl)cc2)c(=O)n(C)c1=O	2.6	-11.1	4.1	.	.
SMILES	Wee1 stabilizer	Calpain2 inh	Pf gametocyte	Hsp70 activator	MDM2 E3 inh	others
COc1cc(-n2c(=S)[nH]c3ccccc3c2=O)c(Cl)cc1Cl	-1.4	8.4	-38.7	0.5	-4.6
CN(C)C(=S)SSC(=S)N(C)C	5.4	-42.7	.	-0.2	40.8*
CCN(CC)C(=O)c1ccc(NC(=O)Nc2ccccc2F)cc1	-3.2	5.3	41.6*	-0.4	-58.6
Cc1ccc2[nH]c(=S)n(-c3cccnc3)c(=O)c2c1	-3.7	4.1	7.3	.	-12.2
Cc1ccc(-c2nn(Cc3ccccc3)cc2C=O)cc1	9.1*	8.8	-11.5	-0.2	-15.0
CCOc1ccc(N2C(=O)NC(=O)/C(=C/c3cnc(SC)nc3)C2=O)cc1	10.1*	19.7	8.4	0.0	1.3
Cc1ccccc1-n1c(/C=C/c2ccccn2)nc2ccccc2c1=O	0.7	-9.5	.	.	.
O=P(Nc1cccc(Cl)c1)(Oc1ccccc1)Oc1ccccc1	0.3	59.6*	2.2	-0.1	-14.8
COc1ccc(C2SCC(=O)Nc3c2c(C)nn3C2CCOC(C)(C)C2)cc1 (stereo not given)	-0.3	-2.6	-4.7	0.2	-2.9
COc1cc(CN=C(C)c2c(O)n(C)c(=O)n(C)c2=O)cc(OC)c1	9.0*	11.2	7.0	.	-2.5
COc1ccc(CCNCc2sccc2C)cc1	.	.	10.3	.	.
O=c1[nH]c(=S)n(C2CC2)c(O)c1/C=N/Nc1cccc2ccccc12	8.9*	-22.5	30.3	-0.4	-16.7
CC(=Nc1ccccc1N)c1c(O)n(C)c(=O)[nH]c1=O	.	.	9.1	.	.
COC(=O)C1=C(c2ccc(Cl)c(C(F)(F)F)c2)C[C@@H]2CC[C@H]1N2C(=O)NCc1cc(C)oc1C(F)(F)F	.	.	-1.3	.	.
COc1cc(/C=N/NP(=S)(c2ccccc2)c2ccccc2)ccc1O	-1.2	53.3*	13.6	-0.4	-19.2
O=C(Nc1ccc(C(F)(F)F)cc1)c1cccn(Cc2ccc3c(c2)OC(F)(F)O3)c1=O	0.1	18.2	18.5	-0.3	-15.6
COc1cccc(N=Nc2c(O)[nH]c(=S)[nH]c2=O)c1	1.9	33.2	7.0	.	-6.7
CC12CN3CC(C)(CN(C1)C3c1ccco1)C2=O (stereo not given)	9.3*	16.2	17.8	-0.7	-16.4
O=[N+]([O-])/C=C1\NCCN1Cc1ccc(Cl)nc1	9.6*!	-9.0	11.2	0.2	-5.7
O=[N+]([O-])c1cc(-c2ccc([As](=O)(O)O)cc2)ccc1[As](=O)(O)O	5.5	-9.5	.	.	-7.1
O=C(Nc1cccc(C(F)(F)F)c1)c1cccn(Cc2ccc3c(c2)OC(F)(F)O3)c1=O	-2.6	52.1*	11.7	-0.2	-10.0
CN(C)C1(CNC(=O)c2ccc(Cl)c(S(=O)(=O)NCc3ccco3)c2)CCCCC1	15.3*	-25.8	.	-0.3	-20.9
Cc1ccc(C)c(NC(=S)NCCc2cnc[nH]2)c1	-0.7	-15.3	13.0	.	-7.6
COC(=O)C[C@]1(C(=O)OC)CN(C#N)N(c2ccc(Cl)cc2)C12c1ccccc1-c1ccccc12	-2.5	-109.1	.	12.3*	.	Hsp70 act DR=i
Cc1cc2c(C(C)C)c(O)c(O)c(C=O)c2c(O)c1-c1c(C)cc2c(C(C)C)c(O)c(O)c(C=O)c2c1O	-2.2	54.9*!	.	-0.3	.
Cc1cc(C)[n+](CCCC[n+]2c(C)cc(C)cc2C)c(C)c1	.	.	-8.5	.	.
COc1ccc(N=Nc2c(O)[nH]c(=S)[nH]c2=O)cc1	9.8*	8.4	24.5	0.2	-11.2
